TCR-CD3 inh – human TCR-CD3 binding inhibition | TAMRA-labeled TCR probe fluorescence, biochemical | inhibition, % at 9.4 µM | hit rate 0.37% among 360,000 | AID 651800; in the data active = inhibition above about 19%;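 also: recombinant mutant TCR 2C K166C tagged with TAMRA read by polarization; 0% = receptor in buffer alone and 100% = receptor with positive control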
SIAE inh – blocks human sialic acid acetylesterase; SIAE FP-Rh probe binding, fluorescence polarization; hit rate 0.69% among 370,000; inhibition, % at 9.66 µM;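 active = inhibition above a cutoff: mean of compounds within the control limits plus 3 SD of those, cut at about 17% in these data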;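 also: 0% = plate median of compound wells and 100% = probe without SIAE protein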
HTRA1 inh – blocks human HTRA1 serine peptidase; recombinant HTRA1, FP-rhodamine activity-based probe, fluorescence polarization; inhibition, % at 5.96 µM; hit rate 0.5% among 340,000; AID 504803; in the data active = inhibition above about 36%;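 also: 0% = enzyme with DMSO and 100% = wells lacking enzyme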
mABHD4 FP – ABHD4 (mouse) inhibition, primary FP screen; AID 720543; inhibition, % at 8.92 µM; Q8VD66; hit rate 0.54% among 370,000; purified mABHD4, FP-Rh probe fluorescence polarization;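 active = inhibition exceeding the mean over every tested compound plus 3 SD, cut at about 30% in these data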;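 also: 0% = plate median of compound wells and 100% = S159A mutant with DMSO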
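Assay system: Wild-type mouse ABHD4 protein | Medium: HEPES pH 7.0 buffer, 150 mM NaCl, 0.01% Pluronic F-127 | Incubation: Enzyme–compound pre-incubation 45 min, then probe 60 min, both 25 °C | Technique: Fluorescence polarization with parallel and perpendicular emission, 525/598 nm | Evaluation: % inhibition of FP-Rh probe binding versus controls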
PRMT1 FP inh – PRMT1 (human) inhibition, primary screen. Q99873. recombinant PRMT1, activity-based probe fluorescence polarization. inhibition, % at 2.79 µM. hit rate 1.3% among 370,000. AID 652257;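 active = inhibition above about 21% made by adding two undisclosed values, limit read from the data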
Target sequence (Q99873 whole entry, looked up): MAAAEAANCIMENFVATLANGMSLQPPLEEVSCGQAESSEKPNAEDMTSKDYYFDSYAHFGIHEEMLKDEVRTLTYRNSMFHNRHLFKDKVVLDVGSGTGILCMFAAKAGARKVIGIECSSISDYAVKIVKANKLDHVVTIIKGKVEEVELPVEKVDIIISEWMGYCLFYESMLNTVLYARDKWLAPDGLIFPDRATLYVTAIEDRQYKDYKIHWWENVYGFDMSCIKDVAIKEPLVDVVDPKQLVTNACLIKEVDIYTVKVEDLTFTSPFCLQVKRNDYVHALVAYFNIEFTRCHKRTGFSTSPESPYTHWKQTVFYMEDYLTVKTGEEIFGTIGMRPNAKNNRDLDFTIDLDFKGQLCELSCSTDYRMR
PRMT1 inh conf – PRMT1 (human) inhibition, FP confirmation. shares compounds with PRMT1 FP inh. recombinant His-PRMT1, activity-based probe fluorescence polarization. inhibition, % at 2.79 µM. hit rate 42% among 3,300. AID 687036;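 active = mean inhibition across replicates above the hit cutoff derived for the earlier primary screen, cut at about 22% in these data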
ABHD4 confirm – ABHD4 (mouse) inhibition, FP confirmation; hit rate 55% among 1,800; purified mABHD4, FP-Rh probe fluorescence polarization; inhibition, % at 8.92 µM; shares compounds with mABHD4 FP; AID 720658;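 active = mean inhibition across replicates above the hit cutoff set in the primary screen, cut at about 30% in these data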;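 also: 0% = wild-type ABHD4 with DMSO and 100% = catalytically dead S159A mutant with DMSO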
Numbers without * were called inactive; . = no result shown. Shown are actives, neighbours in structure and some others; about 2.6% of the full set was active somewhere.

SMILES	TCR-CD3 inh	SIAE inh	HTRA1 inh	mABHD4 FP	PRMT1 FP inh	PRMT1 inh conf	ABHD4 confirm
NC(CO)C(=O)NNCc1ccc(O)c(O)c1O (stereo unspecified)	16	13	7	37*	30*	41*	21
NS(=O)(=O)c1ccc(-c2ccc(/C=C3\SC(=S)N(C4CCS(=O)(=O)C4)C3=O)o2)cc1 (stereo unspecified)	-14	3	5	30*	42*	-8	-7
Nc1ncc(N=Nc2cc(C(=O)O)ccc2Cl)s1	4	-3	5	42*	26*	29*	62*
Cc1ccc(/C=c2\sc3n(c2=O)CN(c2ccc(Br)cc2)CN=3)o1	2	-1	1	22	36*	5	.
CSCCC(c1nc2ccccc2[nH]1)n1c(=O)c(-c2ccco2)nc2ccccc21 (stereo unspecified)	-7	-3	.	8	45*	16	.
CCCn1c(N)c(N(CCOC)C(=O)CSc2ccccc2)c(=O)[nH]c1=O	-16	-3	11	-2	-1	.	.
O=C(O)c1ccccc1NS(=O)(=O)c1cccc(C(F)(F)F)c1	8	-1	-6	3	-3	.	.
C=C1CCC2C(C)(C)CCC[C@]2(C)[C@H]1CC1=C(O)C(=O)C(CO)=CC1=O (stereo partly specified)	.	0	.	39*	80*	77*	71*
Cc1ccc(N2C(=O)C3C4C=CC(CNC(=S)Nc5ccc(Cl)cc5)(O4)C3C2=O)cc1 (stereo unspecified)	-3	-6	-38	-2	85*	29*	.
COC(=O)C1=CN(Cc2ccccc2)C=C(C(=O)OC)C1c1ccc(OC)c(OC)c1	6	-3	14	4	-2	.	.
O=c1c(-c2cccc3ccccc23)[n+]([O-])c2ccccc2n1O	9	13	3	49*	25*	-1	14
O=c1[nH]c(S)c(/C=C2\C=Nc3ccccc32)s1	-8	-2	.	30*	48*	31*	35*
O=C(C=Cc1ccco1)c1ccco1	1	3	9	32*	43*	11	12
C=CCN1C(=O)[C@H](CC(=O)NCc2cccc(C(F)(F)F)c2)[C@@]2(C(=O)OCC)CCCC=C12	.	1	.	-2	-3	.	.
COc1ccc(C(=O)Nc2nnc([C@@H]3C[C@H](O)[C@@H](CO)O3)s2)cc1	-6	-2	.	6	6	.	.
COCc1cc(N2CCN(C(=O)OC(C)(C)C)C[C@H]2C)ccc1N1CC[C@H](O)C1	3	11	.	38*	61*	1	9
COc1ccc(-c2cc(C(=O)NN=Cc3cccn3C)[nH]n2)cc1	.	2	.	3	8	.	.
Cc1ccc(NC(=O)CSc2nnc(-c3ccco3)c(-c3ccco3)n2)cc1	8	6	31	41*	37*	77*	36*
COCCn1c(Cc2ccccc2)nnc1SCC(=O)NC1CCCCC1	-3	1	2	3	-1	.	.
COc1ccc(N(C)S(=O)(=O)c2cccc(C(=O)Nc3nnc(C4CC4)s3)c2)cc1	6	-6	-14	-11	3	.	.
CCOc1ccc(N=C2NC(=O)S/C2=C\c2ccc(N(C)C)cc2)cc1	2	-99	-2	8	3	.	.
CN(C)S(=O)(=O)c1ccc(F)c(C(=O)Nc2ccccc2C(=O)NC2CC2)c1	-3	-9	-5	-2	-2	.	.
O=C(/C=C/c1ccc([N+](=O)[O-])cc1)/C=C/c1ccco1	1	10	33	39*	40*	60*	33*
O=[N+]([O-])c1c(Nc2ccccc2O)cc(Cl)c2nonc12	7	6	29	33*	60*	53*	49*
COc1ccc2[nH]c(=O)c(CNc3ccccc3)cc2c1	-6	7	8	17	25*	1	.
SMILES	TCR-CD3 inh	SIAE inh	HTRA1 inh	mABHD4 FP	PRMT1 FP inh	PRMT1 inh conf	ABHD4 confirm
Cc1ccc(CNC(=O)c2ccc(N3CCC4(CC3)CC(c3ccccc3)=NO4)c(N)c2)cc1	1	-3	1	6	1	.	.
COCC(C)NC(=O)CSc1nc2ccccc2c(=O)n1CCc1ccc(S(N)(=O)=O)cc1 (stereo unspecified)	-4	-1	-7	-7	-1	.	.
C[C@H]1CN([C@@H](C)CO)S(=O)(=O)c2ccc(Br)cc2O[C@@H]1CN(C)C(=O)Cc1cccnc1	-4	-3	4	8	4	.	.
O=C(/C=C1\C(=O)Nc2ccccc21)/C=C1\C(=O)Nc2ccccc21	6	19*	25	41*	53*	74*	24
O=C(OCc1cccc([N+](=O)[O-])c1)c1ccc[nH]c1=O	2	-4	-2	3	8	.	.
Cc1cccc(NC(=O)CNC(=O)c2cc(S(=O)(=O)N(C)C)ccc2N2CCCC2)c1C	-6	-4	-9	5	3	.	.
COc1cc(S(=O)(=O)N2CCN(C(=O)c3ccco3)CC2)c(OC)cc1C	-1	0	1	0	1	.	.
O=C(Nc1cc(F)cc(F)c1)c1ccc(NCCc2ccccc2)c([N+](=O)[O-])c1	8	3	-3	-11	0	.	.
Cc1cc(/C=C(/C#N)c2nc3ccccc3[nH]2)c(C)n1-c1cccc([N+](=O)[O-])c1	9	-10	-16	0	-2	.	.
CN(C(=S)Nc1ccccc1)c1ccccc1	5	2	-1	8	-2	.	.
Cc1ccc(C2CC(c3ccco3)n3ncnc3N2)cc1 (stereo unspecified)	5	6	-3	2	4	.	.
O=C(NN1C(=O)/C(=C/C=C/c2ccco2)SC1=S)c1ccncc1	16	15	.	49*	53*	52*	13
COc1ccccc1N(C(C)=O)C1=C(Cl)C(=O)c2ccccc2C1=O	3	6	23	39*	94*	89*	46*
CN1c2ccsc2/C(=N/Nc2ccccc2)CS1(=O)=O	-4	5	33	32*	38*	1	5
CCOc1cccc(=O)c2c(C)n(-c3ccc(C(=O)O)cc3)c(C)c12	13	1	8	39*	37*	12	25
CC1=NN(C(=O)CSCc2ccccc2)C(O)(c2ccc(F)cc2)C1 (stereo unspecified)	9	-2	5	-1	0	.	.
Cc1ccn2c(=O)nc(SCC(=O)NCc3ccccc3Cl)nc2c1	-2	3	-9	-2	-1	.	.
CCNc1cccc2c1C(=O)N(C)C2=O	0	-1	-1	0	44*	46*	.
Cc1ccc(CNC(=O)CCS(=O)(=O)Cc2ccc(C)cc2)cc1	2	0	0	2	-1	.	.
O=C(CNC(=O)c1ccc(Cl)cc1Cl)OCC(=O)N1CCCC1=O	5	-1	1	3	1	.	.
